Data published in the EternaBench riboswitch data.

Tested on: MS2 coat protein
Test: apparent Kd, MS2 coat protein; higher = weaker binding; RNA-MaP array
In short: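 Incubations were done at room temperature with fluorescently labeled MS2 coat protein at 1.5 nM to 3 μM and designed RNAs transcribed on an Illumina sequencing chip from sequenced DNA templates, with or without input ligand. Apparent Kd is the median of binding curves fitted for each cluster. Designs with fewer than 10 measured clusters were excluded.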

[1] = designed as: ON switch for flavin mononucleotide, no ligand
[2] = ligand present: flavin mononucleotide, designed as: ON switch for flavin mononucleotide
[3] = designed as: OFF switch for flavin mononucleotide, no ligand
[4] = ligand present: flavin mononucleotide, designed as: OFF switch for flavin mononucleotide

| Sequence | apparent Kd [1] | apparent Kd [2] | apparent Kd [3] | apparent Kd [4] | other results |
| --- | --- | --- | --- | --- | --- |
| GAAGAGAGGAUACCGUUUGUAUACAACGAUACCAGUGGUAUGUAUCACCCUUGGCAGCGUGAGACAUGAGGAUCACCCAUGUGGC | – | – | – | – | apparent Kd (designed as: OFF switch for theophylline, no ligand): 21.2 nM; apparent Kd (ligand present: theophylline, designed as: OFF switch for theophylline): 21.6 nM |
| CAACACGGAGAGAAGGAAGCUGAAACGGUGCACUUAGGAUAUCUUCCGCCAGAAAACAUGAGGAUCACCCAUGUUCAGUUAACG | 7.82 nM | 7.54 nM | – | – | – |
| CCGGGCGCUUAACAGGAUAUAGCAGUACAUACAUGAGGAUCACCCAUGUCUAUCUUGUAAUAAAGCUAGAAGGGUUCAUCCGAGGU | 14 nM | 9.84 nM | – | – | – |
| UACGGUCAUAGAGGAUAUAGAUCGCGCAACGGUUUCGUGGCCCACAUGAGGAUCACCCAUGUUAUCUAGAAGGCUAUGAGUCGC | – | – | 6.82 nM | 6.8 nM | – |
| CAGGCAUGUAUAGGAUAUUGGGCUGGACGCGUUGUCGGUCGUUCCAACAUGAGGAUCACCCAUGUCAAGAAGGAUAUGCAUUCG | 38.8 nM | 27.3 nM | – | – | – |
| AGCGUGUAAGGAUAUCCAAUUGAUGGGAGCGGAUCUUCCCAGGAGAAGGUACAUGAGGAUCACCCAUGUGGCGC | – | – | 37.2 nM | 35 nM | – |
| AUGUGCAAUACGGAUACCAGCCCGUGUAGAUACAUGAGGAUCACCCAUGUCAAUGUAAAUGGCCCUUGGCAGCCGUUUGGGAGGC | – | – | – | – | apparent Kd (designed as: ON switch for theophylline, no ligand): 15.7 nM; apparent Kd (ligand present: theophylline, designed as: ON switch for theophylline): 11.8 nM |
| AUUGAACAUGAGGAUCACCCAUGUGCGGGUGGUAUAGGAUAUGCAGGAUCCUAAGAGUAAGCAGAAGGAUACACCG | 445 nM | 33.4 nM | – | – | – |
| CUGUAGACAGGAUAUGUUGUGCCGUACAUGAGGAUCACCCAUGUGAGAUCUCGCUACCAUACAGAAGGGUCUAAAC | – | – | 43.2 nM | 57.4 nM | – |
| AUACCUAGUGAAGGAUAUCCAAAUAACUAUAGAGGAGAAGGACACAUUCUAACAUGAGGAUCACCCAUGUCCCGCCGUCUUACC | 14.4 nM | 11.9 nM | – | – | – |
| GUACAGGAGGAAGGAUAUAAUGCACAUGAGGAUCACCCAUGUAAGAGGAAAUCACCAUAACUGAUUUAGAAGGACCAGCAAAAC | – | – | 12 nM | 11.3 nM | – |
| CGCUACAUAGCGGCCGCCACUGUCAUGGCUACGAUAGGUCACUCGUACAUGAGGAUCACCCAUGUCAGGACCGGGCUAUCCUCGC | – | – | – | – | apparent Kd (designed as: OFF switch for tryptophan, no ligand): 92.9 nM; apparent Kd (ligand present: tryptophan, designed as: OFF switch for tryptophan): 203 nM |
| AUUAGAAUGCGAGGAUAUGGUAAAUUCAUGCAUCCAGAAGGCGCGUCAGUAGAACAUGAGGAUCACCCAUGUGAUUGUUGUGGC | – | – | 22.8 nM | 26.9 nM | – |
| CACAUGUAAGGAUAUAGUGAACUAAAGCAACUAGAUGUAAACUAGAAGGUACAUGAGGAUCACCCAUGUAAAGG | – | – | 17.3 nM | – | – |
| CCUAGACAUGAGGAUCACCCAUGUUAUUGUCUUCAAGGAUAUCGAUGUCUCUCAUAGGCACGAGAAGGUGACUCCU | 85.2 nM | 67.1 nM | – | – | – |
| AAAAGGGCAGGAUAUACAUGAGGAUCACCCAUGUUAAAGCCAACAAGAAGUUCCACUGGUAGAAGGGCCAUAGA | – | – | 8.89 nM | 8.55 nM | – |
| AGGCCAUCCAAGAAGGCUUACAACAUGAGGAUCACCCAUGUCACGGAGAUGUAUAACAUCUACUAAGAGGAUAUUGGGAGAGCU | 241 nM | 37.4 nM | – | – | – |
| CUCCCAAACAAGAAGGGCGUCGAGUACGGUGAACUUGCCACAUAACAUGAGGAUCACCCAUGUACGCAGGAUAUUGGAGCGUUU | – | – | 138 nM | 234 nM | – |
| UGGUUAACAUGACAUGAGGAUCACCCAUGUCUUGGAAUUACAAGAAGGAAGGACACAGGUAGACCUUAGGAUAUUGUGACUUGA | 24.6 nM | 11.6 nM | – | – | – |
| AGGCCACAUGAGGAUCACCCAUGUAAGGAUAUUGGAGCAUGGAAACGCUGUGCGCAUGCAAGAAGGUACACGGA | – | – | 24.7 nM | 20.5 nM | – |
| GAGACAGGGCAGAAGGUUCUAAACGGCUAAAUGAAAGGAUAUGCAAACAUUGACAUGAGGAUCACCCAUGUGUUAAAAGCUACG | – | – | 12.1 nM | 9.88 nM | – |
| AACGGCUGCGCGUAGGAUAUGGCCCAUCCAACAUGAGGAUCACCCAUGUGCCACGAUGAGACUUCCCAGAAGGACGGUGCGAUGAG | 18.4 nM | 11.6 nM | – | – | – |
| AUAAACCUAACAUGAGGAUCACCCAUGUCCUCCGUCGGUCGAAGAAGGAGUAAUGCUUAUUUUUACUAGGAUAUUCGUAAUCAC | – | – | 90.2 nM | 216 nM | – |
